Data published in ChEMBL document CHEMBL1133118 (J Med Chem, 2000).
One block for each molecule: values may come before it.

How the values were obtained:
Adenosine receptor A2a [1] = target: T1, Adenosine receptor A2a (Homo sapiens, UniProt P29274); assay: Displacement of [3H]-SCH- 58261 from human adenosine A2A receptor expressed in CHO cells; range 850-1230; assay type: cell-based
Adenosine receptor A2b [2] = target: T2, Adenosine receptor A2b (Homo sapiens, UniProt P29275); assay: Displacement of [3H]-DPCPX from Adenosine A2b receptor expressed in […]; range 52-65; assay type: cell-based
T2 sequence (P29275 whole entry): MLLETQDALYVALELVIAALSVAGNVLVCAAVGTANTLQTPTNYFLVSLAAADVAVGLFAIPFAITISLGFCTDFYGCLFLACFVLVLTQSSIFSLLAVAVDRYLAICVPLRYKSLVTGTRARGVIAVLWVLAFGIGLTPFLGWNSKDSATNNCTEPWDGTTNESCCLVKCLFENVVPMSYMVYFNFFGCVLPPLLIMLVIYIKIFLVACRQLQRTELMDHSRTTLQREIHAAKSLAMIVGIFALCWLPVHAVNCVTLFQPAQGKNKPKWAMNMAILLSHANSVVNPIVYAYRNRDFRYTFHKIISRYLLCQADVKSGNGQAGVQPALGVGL

Adenosine receptor A1 [3] = target: T3, Adenosine receptor A1 (Homo sapiens, UniProt P30542); assay: Displacement of [3H]DPCPX from human adenosine A1 receptor expressed in CHO cells; range 254-356; assay type: cell-based
T3 sequence (P30542 whole entry): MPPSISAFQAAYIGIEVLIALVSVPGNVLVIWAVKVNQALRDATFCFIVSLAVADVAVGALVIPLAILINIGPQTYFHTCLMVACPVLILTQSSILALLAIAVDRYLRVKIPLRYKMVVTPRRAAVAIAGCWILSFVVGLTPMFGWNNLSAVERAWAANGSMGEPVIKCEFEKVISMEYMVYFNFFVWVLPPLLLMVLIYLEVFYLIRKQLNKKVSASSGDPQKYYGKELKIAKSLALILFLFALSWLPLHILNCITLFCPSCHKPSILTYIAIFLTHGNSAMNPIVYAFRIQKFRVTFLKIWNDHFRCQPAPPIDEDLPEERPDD

[4] = target: Adenosine receptors; A1 & A3 (Homo sapiens) (UniProt P30542+P0DMS8); assay: Ratio of binding affinity of human A1 receptor to that of human A3 receptor; assay type: protein assay
How it was run: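 Ki ratio from displacement in CHO membranes, 6–8 concentrations, n=3-6, filtration counting. A1: 1 nM [3H]DPCPX, 50 μg protein, 120 min at 25 °C, nonspecific with 10 μM CHA. A3: 1 nM [3H]MRE3008-F20, 50 μg protein, Tris/10 mM MgCl2 pH 7.4, 120 min at 4 °C, nonspecific with 1 μM MRE3008-F20.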

[5] = target: Adenosine receptors; A2b & A3 (Homo sapiens) (UniProt P29275+P0DMS8); assay: Ratio of binding affinity of human A2B receptor to that of human A3 receptor; assay type: protein assay
How it was run: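 Ki ratio, n=3-6, 6–8 concentrations. A2B in HEK-293 membranes (20 μg): 40 nM [3H]DPCPX, 50 mM Tris HCl, 10 mM MgCl2, 1 mM EDTA, 0.1 mM benzamidine pH 7.4, 2 IU/mL adenosine deaminase, 60 min at 25 °C, nonspecific with 100 μM NECA. A3 in CHO membranes (50 μg): 1 nM [3H]MRE3008-F20, 120 min at 4 °C.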

[6] = target: T4, Adenosine receptor A3 (Homo sapiens) (UniProt P0DMS8); conditions: CHO, 1 uM
T4 sequence (whole entry): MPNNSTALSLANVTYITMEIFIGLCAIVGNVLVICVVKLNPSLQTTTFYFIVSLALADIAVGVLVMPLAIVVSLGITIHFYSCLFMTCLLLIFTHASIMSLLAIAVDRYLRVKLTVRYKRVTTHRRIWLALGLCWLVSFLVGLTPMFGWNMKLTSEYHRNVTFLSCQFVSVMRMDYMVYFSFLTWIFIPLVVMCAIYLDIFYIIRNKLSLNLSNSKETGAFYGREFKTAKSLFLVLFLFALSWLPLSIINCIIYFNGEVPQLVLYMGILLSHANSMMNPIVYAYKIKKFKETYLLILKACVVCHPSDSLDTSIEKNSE

Adenosine receptor A3 [7] = target: T5, Adenosine receptor A3 (Homo sapiens, UniProt P0DMS8); assay: biochemical
T5 sequence (P0DMS8 whole entry): T4 sequence (whole entry)

[8] = target: T4, Adenosine receptor A3 (Homo sapiens); assay: Percent reversal of 100 nM IB-MECA-inhibited cAMP accumulation in CHO cells expressing human adenosine A3 receptor at 1 uM; range 63-110; assay type: functional, cell-based
How it was run: (§1)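 CHO cells stably expressing human A3 receptor; membranes in 50 mM Tris HCl, 10 mM MgCl2, 1 mM EDTA pH 7.4 with 5 μM GTP, 0.5 mM […] and 2.0 IU/mL adenosine deaminase. Preincubated 10 min at 37 °C, then IB-MECA (100 nM) and/or antagonist with 1 mM ATP and 10 μM forskolin for 10 min. Boiled 2 min. cAMP read by [3H]cAMP competition with adrenal binding protein.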

Adenosine receptor A2a [9] = target: T1, Adenosine receptor A2a; assay: Displacement of [3H]-SCH- 58261 from human adenosine A2A receptor expressed in CHO cells; range 461-645; assay type: cell-based
Adenosine receptor A2b [10] = target: T2, Adenosine receptor A2b; assay: Displacement of [3H]DPCPX from Adenosine A2b receptor expressed in […]; range 1531-1920; assay type: cell-based
Adenosine receptor A3 [11] = target: T5, Adenosine receptor A3; assay: Displacement of [3H]MRE3008-F20 from human adenosine A3 receptor expressed in CHO cells; range 0.63-1.00; assay type: cell-based
Adenosine receptor A1 [12] = target: T3, Adenosine receptor A1; assay: Displacement of [3H]DPCPX from human adenosine A1 receptor expressed in CHO cells; range 632-1003; assay type: cell-based
Adenosine receptor A3 [13] = target: T5, Adenosine receptor A3; assay: Inhibition of cAMP accumulation in CHO cells expressing human adenosine A3 receptor; range 5.1-8.9; assay type: functional, cell-based; how it was run: as §1
Adenosine receptor A2b [14] = target: T2, Adenosine receptor A2b; assay: Displacement of [3H]DPCPX from Adenosine A2b receptor expressed in CHO cells; range 35-45; assay type: cell-based; conditions: in the assay text read “HEK-293 cells” for “CHO cells”
How it was run: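 Human recombinant A2B receptor was expressed in HEK-293 cell membranes (20 μg protein). Incubated with 40 nM [3H]DPCPX in 50 mM Tris HCl, 10 mM MgCl2, 1 mM EDTA, 0.1 mM benzamidine, pH 7.4, with 2 IU/mL adenosine deaminase, at least 6–8 test concentrations, 60 min, 25 °C. Nonspecific binding was taken with 100 μM NECA; n=3-6.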

Adenosine receptor A2a [15] = target: T1, Adenosine receptor A2a; assay: Displacement of [3H]-SCH- 58261 from human adenosine A2A receptor expressed in CHO cells; range 1.90-3.37; assay type: cell-based
[16] = target: T4, Adenosine receptor A3 (Homo sapiens); assay: Percentage of blockade by 1 uM of the inhibition by 100 nM IB-MECA-inhibited cAMP accumulation in CHO cells expressing human adenosine A3 receptor.; assay type: functional, cell-based; how it was run: as §1
Adenosine receptor A3 [17] = target: T5, Adenosine receptor A3; assay: biochemical; remark: listed apart in the source
Adenosine receptor A2a [18] = target: T1, Adenosine receptor A2a; assay: Displacement of [3H]-SCH- 58261 from human adenosine A2A receptor expressed in CHO cells; range 484-558; assay type: cell-based
How it was run: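 Membranes from CHO cells stably expressing human A2A receptor, grown in DMEM/F12 without nucleosides, resuspended in 50 mM Tris HCl, 10 mM MgCl2, pH 7.4; 50 μg protein/assay. Competition with [3H]SCH 58261 at 6–8 or more compound concentrations, 60 min at 25 °C; nonspecific binding with 50 μM NECA. Filtration on GF/B filters, scintillation counting; n=3-6.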

Adenosine receptor A2b [19] = target: T2, Adenosine receptor A2b; assay: Displacement of [3H]DPCPX from Adenosine A2b receptor expressed in […]; range 332-369; assay type: cell-based
Adenosine receptor A3 [20] = target: T5, Adenosine receptor A3; assay: Displacement of [3H]MRE3008-F20 from human adenosine A3 receptor expressed in CHO cells; range 0.08-0.27; assay type: cell-based
Adenosine receptor A1 [21] = target: T3, Adenosine receptor A1; assay: Displacement of [3H]DPCPX from human adenosine A1 receptor expressed in CHO cells; range 365-550; assay type: cell-based
Adenosine receptor A3 [22] = target: T5, Adenosine receptor A3; assay: Inhibition of cAMP accumulation in CHO cells expressing human A3 adenosine receptor; assay type: functional, cell-based
[23] = target: T4, Adenosine receptor A3 (Homo sapiens); conditions: CHO, 1 uM; remark: listed apart in the source
Adenosine receptor A2a [24] = target: T1, Adenosine receptor A2a; assay: Displacement of [3H]-SCH- 58261 from human adenosine A2A receptor expressed in CHO cells; range 1.4-2.1; assay type: cell-based
How it was run: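 CHO membranes expressing human A2A receptor (50 μg protein) in 50 mM Tris HCl, 10 mM MgCl2, pH 7.4, competed against [3H]SCH 58261. At least 6–8 test concentrations were used, with 60 min incubation at 25 °C. Nonspecific binding defined by 50 μM NECA; n=3-6.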

Adenosine receptor A1 [25] = target: T3, Adenosine receptor A1; assay: Displacement of [3H]DPCPX from human adenosine A1 receptor expressed in CHO cells; range 11-17; assay type: cell-based
Adenosine receptor A3 [26] = target: T5, Adenosine receptor A3; assay: biochemical; remark: listed apart in the source
Adenosine receptor A2b [27] = target: T2, Adenosine receptor A2b; assay: Displacement of [3H]DPCPX from Adenosine A2b receptor expressed in HEK-293 cells; range 40-69

T1 sequence (P29274 whole entry): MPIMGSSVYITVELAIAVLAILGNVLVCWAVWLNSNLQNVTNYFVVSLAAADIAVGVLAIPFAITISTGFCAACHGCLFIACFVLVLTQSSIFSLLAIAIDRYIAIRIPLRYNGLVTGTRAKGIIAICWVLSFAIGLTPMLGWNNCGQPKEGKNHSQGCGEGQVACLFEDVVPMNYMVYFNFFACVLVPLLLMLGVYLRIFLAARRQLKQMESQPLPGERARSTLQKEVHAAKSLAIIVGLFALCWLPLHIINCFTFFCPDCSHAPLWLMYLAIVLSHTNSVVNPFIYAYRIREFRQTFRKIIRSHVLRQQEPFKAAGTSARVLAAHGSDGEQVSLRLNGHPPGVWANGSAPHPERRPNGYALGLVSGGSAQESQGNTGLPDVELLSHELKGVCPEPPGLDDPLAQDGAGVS

SMILES: CCCn1cc2c(nc(N)n3nc(-c4ccco4)nc23)n1
Ki (Adenosine receptor A2b [14]): 39 nM
Ki (Adenosine receptor A2a [15]): 2.51 nM
Ratio [4]: 0.024
Ratio [5]: 0.095
inhibition [16]: 23%
Ki (Adenosine receptor A3 [17]): 408 nM

SMILES: COc1ccc(NC(=O)Nc2nc3n[nH]cc3c3nc(-c4ccco4)nn23)cc1
Ki (Adenosine receptor A2a [18]): 520 nM
Ki (Adenosine receptor A2b [19]): 350 nM
Ki (Adenosine receptor A3 [20]): 0.14 nM
Ki (Adenosine receptor A1 [21]): 448 nM
IC50 (Adenosine receptor A3 [22]): 1.8 nM
Ratio [4]: 3200
Ratio [5]: 2500
inhibition [23]: 98%

SMILES: CCCCn1cc2c(nc(N)n3nc(-c4ccco4)nc23)n1
Ki (Adenosine receptor A2a [24]): 1.6 nM
Ki (Adenosine receptor A1 [25]): 14 nM
Ratio [4]: 0.02
Ratio [5]: 0.09
inhibition [16]: 15%
Ki (Adenosine receptor A3 [26]): 600 nM
Ki (Adenosine receptor A2b [27]): 53 nM

Further lines, results first:

Ki (Adenosine receptor A2a [1]): 1020 nM
Ki (Adenosine receptor A2b [2]): 58 nM
Ki (Adenosine receptor A1 [3]): 300 nM
Ratio [4]: 7.5
Ratio [5]: 1.45
inhibition [6]: 42%
Ki (Adenosine receptor A3 [7]): 40 nM
SMILES: COc1ccc(NC(=O)Nc2nc3nn(CC=C(C)C)cc3c3nc(-c4ccco4)nn23)cc1

inhibition [8]: 84%
Ki (Adenosine receptor A2a [9]): 545 nM
Ki (Adenosine receptor A2b [10]): 1720 nM
Ki (Adenosine receptor A3 [11]): 0.8 nM
Ki (Adenosine receptor A1 [12]): 796 nM
IC50 (Adenosine receptor A3 [13]): 6.8 nM
Ratio [4]: 995
Ratio [5]: 2140
SMILES: COc1ccc(NC(=O)Nc2nc3nn(C(C)(C)C)cc3c3nc(-c4ccco4)nn23)cc1
